# Assay outcomes: PubChem, Broad Institute
# This is a sample that favours compounds with a hit; in the whole collection about 1.9% have one here.
# PglD DTNB: blocks C. jejuni PglD acetyltransferase activity | purified PglD enzyme, DTNB colorimetric CoA detection | inhibition, % at 12.5 µM | actives 0.098% (n = 360,000) | AID 602405; in the data active means inhibition above about 16%, passing the limit was not always enough
# Cneo AK release: causes C. neoformans cell lysis; adenylate kinase release luminescence, 4 h; normalised: neutral wells 0, clomiphene wells 100; lysis activity, % at 15 µM; actives 0.2% (n = 360,000); AID 651654;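 active means mean lysis activity across replicates of at least 80%, whatever share of replicates individually reach that level; inactive means mean lysis activity below 80%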
#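 Assay system: Cryptococcus neoformans yeast cells / Dosing: single-point compound dose / Timing: 4 h at 37 °C static, read 1 h later / Measured by: luminescence of released adenylate kinase using an AK detection reagent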
# RAD52 anneal inh: RAD52 (human) annealing inhibition. P43351. recombinant RAD52 DNA annealing, FRET fluorescence. inhibition, % at 18.7 µM. actives 0.46% (n = 360,000). AID 651710;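 active means every replicate showing at least 50% inhibition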
# RAD54 inh: RAD54 (human) branch migration inhibition; Q92698; RAD54 Holliday junction branch migration, FAM/BHQ fluorescence; inhibition, % at 10.4 µM; actives 0.14% (n = 360,000);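 active means mean normalized replicate activity at least 40 and at least half of replicates scoring 40 or more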;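 further: 0% = median of neutral control wells and 100% = median of positive control wells; inhibitors cause a drop in the FAM fluorescence signal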
# Target sequence (Q92698 whole entry, looked up): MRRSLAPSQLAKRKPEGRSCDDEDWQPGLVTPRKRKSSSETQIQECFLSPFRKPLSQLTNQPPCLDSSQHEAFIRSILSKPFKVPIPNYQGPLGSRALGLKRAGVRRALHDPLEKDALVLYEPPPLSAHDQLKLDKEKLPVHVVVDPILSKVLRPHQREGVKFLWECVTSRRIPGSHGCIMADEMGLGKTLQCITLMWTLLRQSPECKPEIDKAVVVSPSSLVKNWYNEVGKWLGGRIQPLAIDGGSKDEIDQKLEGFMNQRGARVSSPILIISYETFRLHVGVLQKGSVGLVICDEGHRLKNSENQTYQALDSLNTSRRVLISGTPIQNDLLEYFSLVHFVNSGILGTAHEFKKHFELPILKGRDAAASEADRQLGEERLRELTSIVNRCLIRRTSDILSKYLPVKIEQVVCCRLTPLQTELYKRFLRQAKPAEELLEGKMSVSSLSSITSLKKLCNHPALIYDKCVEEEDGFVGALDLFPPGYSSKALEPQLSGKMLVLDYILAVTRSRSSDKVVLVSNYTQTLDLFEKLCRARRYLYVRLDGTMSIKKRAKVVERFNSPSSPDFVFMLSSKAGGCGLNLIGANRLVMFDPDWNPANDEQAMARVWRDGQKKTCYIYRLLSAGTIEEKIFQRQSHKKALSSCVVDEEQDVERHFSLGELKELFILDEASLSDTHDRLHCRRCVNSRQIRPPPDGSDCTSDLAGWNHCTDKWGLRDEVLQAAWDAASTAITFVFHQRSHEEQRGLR
# Ecoli rRNA inh: inhibits bacterial ribosomal RNA function over humanized ribosomes; E. coli WT GFP vs humanized-ribosome RFP mutants, fluorescence, 24 h; active compounds read low; DMSO median 0, no signal -100; GFP signal change (wild-type ribosome), % (test concentration not listed); actives 1.6% (n = 350,000);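 active means significant combined selectivity score with lowered wild-type GFP, culture density cut under 30%, mutant RFP and density less affected; inactive means any of these conditions unmet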
# * hit, by the source's call; i = inactive; / = no result given.
SMILES,PglD DTNB,Cneo AK release,RAD52 anneal inh,RAD54 inh,Ecoli rRNA inh
CCC(=O)N1[C@@H]2c3cccc(=O)n3C[C@H]1[C@H](CO)[C@H]2C(=O)NCc1ccc(F)cc1,-0.1,1.6,-5.8,4.8,-0.2
O=C(COc1ccc2c(c1)CCC2)NCc1ccc(Cl)cc1,5.3,-0.1,2.9,-10.1,-30.3*
OC[C@@H]1[C@@H](c2ccc(-c3ccc(F)cc3)cc2)[C@H]2CN(Cc3cccnc3)CCCCN12,0.8,-3.0,-3.2,12.5,0.9
Cn1ccc2c(-c3ccc(CO)cc3)cc3c(c21)C1CCC3C1 (configuration not stated),3.8,0.3,-11.7,1.0,-30.4*
CCC(=O)N1[C@@H]2c3ccc(-c4ccccc4F)c(=O)n3C[C@H]1[C@H](CO)[C@H]2C(=O)NC1CCC1,-0.6,-0.8,5.0,-7.0,-0.3
CC(C)NC(=O)N(C)C[C@H]1Oc2ccc(N(C)C)cc2C(=O)N(C)C[C@H]1C,/,/,/,/,-0.2
O=C(C[C@@H]1C=C[C@H](NS(=O)(=O)c2cccc(F)c2)[C@@H](CO)O1)N1CCCCC1,0.8,3.3,-11.5,1.2,0.4
COCC1CN(CCc2ccc(F)cc2)S(=O)(=O)c2c(F)cccc2O1 (configuration not stated),/,/,-4.9,/,-22.1*
COc1ccc(N2CCN(C(=O)c3ccc(NS(=O)(=O)c4cccs4)cc3)CC2)cc1,-1.5,16.2,-13.9,6.7,-23.1*
CCCOc1ccc(C(=O)NNC(=S)NC(=O)c2ccccc2)cc1,-1.9,2.5,-14.5,-1.8,-52.6
Cc1ccc(S(=O)(=O)N2CCCCC2)cc1NC(=O)COC(=O)C1CC2C=CC1C2 (configuration not stated),-5.6,1.8,/,-1.1,/
COc1cc(/C=C/C(=O)c2ccc([N+](=O)[O-])o2)ccc1O,1.6,-4.4,-9.2,-5.1,-23.6*
C[C@@H]1CN([C@H](C)CO)C(=O)c2ccccc2-c2ccccc2CO[C@@H]1CN(C)C(=O)[C@H](C)c1ccccc1,/,/,/,/,1.4
N#C[C@@H]1[C@H](c2ccc(C3=CCCCC3)cc2)[C@H](CO)N1C(=O)c1cccc(F)c1,-6.8,5.3,-9.8,2.7,-2.1
CCCc1cc(=O)[nH]c(SCC(=O)Nc2ccc(OC)c(S(=O)(=O)N3CCCCC3)c2)n1,5.0,0.8,-17.3,2.9,-22.5*
CC(C)Cc1ccc(C(C)C(N)=Nc2ccc(O)cc2)cc1 (configuration not stated),2.6,10.9,-2.5,2.9,-44.2*
COc1ccc(/C=C/C(=O)Nc2cccc(F)c2)cc1S(=O)(=O)N1CCOCC1,6.7,-8.0,-5.5,-1.3,-26.7*
CC1=C(C(=O)OCc2ccccc2)C(c2ccccc2)NC(=O)N1CCCC(=O)O (configuration not stated),-1.9,0.5,-6.4,1.0,-10.2
C=CC(=O)Nc1sc2c(c1C(N)=O)CCCC2,5.3,-1.8,10.7,3.0,-3.6
CN1CCCCN2[C@@H](CO)[C@@H](c3ccc(C#Cc4ccccc4F)cc3)[C@@H]2C1,-9.5,-1.2,70.8*,10.9,-2.5
CNS(=O)(=O)c1cccc(C(=O)OCC(=O)c2c(N)n(C)c(=O)n(C)c2=O)c1,/,/,-16.2,/,-1.6
CCCNc1nc(N2CCCC2)nc(N2CCCC2)n1,-3.1,-0.3,-7.6,-6.8,-21.1*
COc1ccc(N2CC(C(=O)Nc3nc4ccc(OC)cc4s3)CC2=O)cc1 (configuration not stated),-9.0,0.2,-37.0,6.7,-3.7
S=C(NCCc1ccccc1)N/N=C/c1ccc(Cl)cc1,/,/,-15.3,/,-27.6*
O=C(Cc1ccccn1)N[C@@H]1C=C[C@H](CC(=O)N2CCCCC2)O[C@H]1CO,-0.1,-1.7,8.0,-2.5,-1.9
SMILES,PglD DTNB,Cneo AK release,RAD52 anneal inh,RAD54 inh,Ecoli rRNA inh
C=CCn1c(C)nnc1SCC(=O)Nc1ccc2c(c1)OCCO2,-4.3,-0.5,-12.7,-3.2,10.8
Cc1c(O)c(=O)n(-c2ccccc2)n1C,6.5,5.3,-2.4,2.6,-16.0*
Cc1ccc(S(=O)(=O)/N=C(/Nc2ccccc2C)c2ccccc2)cc1,3.0,0.0,-9.5,-8.7,-23.0*
CC(C)Cc1ccc(S(=O)(=O)Nc2ccc3[nH]c(=O)[nH]c3c2)cc1,-8.9,-1.0,-3.6,-9.4,-25.5*
CC(=O)c1ccc(NC(=O)Nc2ccc(S(=O)(=O)N3CCCC3)cc2)cc1,-0.6,-0.3,-26.0,-10.5,-27.6*
COc1ccc2c3c([nH]c2c1)[C@@H](CO)N(Cc1ccccc1F)CC31CCN(C(=O)C2CCCC2)CC1,/,/,-83.5,/,3.6
CCN(CC)c1ccc(C=C2SC(=S)NC2=O)cc1,/,/,i,/,-12.0
CC(C)CC#Cc1ccc2c(c1)O[C@@H](CN(C)Cc1ccccn1)[C@H](C)CN([C@H](C)CO)S2(=O)=O,-1.7,-12.6,14.7,-4.6,-22.9*
C[C@@H]1CN([C@H](C)CO)C(=O)c2c(c3ccccc3n2C)-c2ccccc2CO[C@@H]1CN(C)C(=O)Nc1cccc(Cl)c1Cl,/,/,/,/,-2.3
Cc1c(NC(=S)N/N=C/c2cc([N+](=O)[O-])ccc2O)c(=O)n(-c2ccccc2)n1C,-2.8,1.4,-10.8,-11.5,-22.1*
C[C@@H]1CCCCO[C@@H](CN(C)Cc2ccncc2)[C@@H](C)CN([C@H](C)CO)C(=O)c2cc(NC(=O)c3ccncc3)ccc2O1,0.6,93.3*,8.4,5.6,-0.3
Cc1cc(N(C)C)ccc1N=Nc1ccc(N)cc1,-2.4,0.1,-2.6,6.3,-51.2*
O=C1c2ccccc2C(c2nnnn2Cc2ccccc2)N1Cc1cccs1 (configuration not stated),/,/,-5.5,/,-25.8*
COc1ccc(NC(=O)CSCC(=O)Nc2ccc(C)c(S(=O)(=O)N3CCCCCC3)c2)cc1,0.7,0.3,-34.4,4.0,-35.1*
COCCCNc1ccn2nc(-c3cccc(OCc4ccccc4)c3)cc2n1,-3.8,-19.8,-22.7,-2.2,-25.5
COc1ccc(-c2nc3c4ccccc4ccn3c2CN2CCOCC2)cc1OC,1.4,0.0,-0.7,5.7,-12.4
CCCC(=O)Nc1ccc2c(c1)OC[C@H](C)N(C(=O)c1cnccn1)C[C@H](C)[C@H](OC)CN(C)C2=O,1.8,-7.9,5.4,-6.5,0.4
CCCN(C)C[C@@H]1OCCCC[C@H](C)Oc2ccc(NC(=O)Nc3ccc(F)cc3)cc2C(=O)N([C@H](C)CO)C[C@@H]1C,0.2,1.1,53.0*,3.9,-7.8
Cc1ccc(S(=O)(=O)N2C[C@H]3[C@H]4C(=O)N(c5ccccc5)C(=O)[C@H]4C[C@H](OC(=O)Nc4c(C)noc4C)[C@@]3(O)C2)cc1,-3.5,0.4,-3.6,0.2,-2.8*
CC(=NNc1nc2ccccc2o1)c1cc2ccccc2cn1,/,/,-5.6,/,-21.8*
CC(C)NC(=O)Nc1ccc2c(c1)C(=O)N([C@H](C)CO)C[C@@H](C)[C@@H](CN(C)Cc1ccc(-c3ccccc3)cc1)O2,-0.4,2.4,12.3,-2.3,-4.4
COc1ccc(/C=C/C(=O)Nc2ccc(C(C)=O)cc2)cc1S(=O)(=O)N1CCOCC1,-2.3,1.0,-5.3,0.1,11.4
Cc1c(Cc2c(C)n(C)n(-c3ccccc3)c2=O)c(=O)n(-c2ccccc2)n1C,-3.3,-1.4,/,14.3,/
Cc1cc(C(=O)Nc2cccc3ccccc23)n(-c2ccccc2)n1,-1.5,0.3,-3.9,3.5,-3.6
CCC(=O)Nc1cccc(NC(=S)NC(=O)c2cccc(C)c2)c1,/,/,-12.3,/,-17.1*
